# In the library only some 2% were active in any assay of this set; here they are far more common.
# SR-BI uptake up = activators of SR-BI mediated DiI-HDL uptake, primary screen, ldlA[mSR-BI] CHO cells, DiI fluorescence. 3 h; 100 = double the neutral-control signal. activation, % at 12.5 µM. 320,000 tested, 0.096% active. AID 504775, 2011;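 active = mean replicate activation of at least 60% and every replicate at or above 60%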;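 note: 0% = median plate neutral-control signal and 100% = twice that signal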
#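 Material – SR-BI-overexpressing, LDLR-lacking CHO cells · Medium – BSA-supplemented, HEPES-buffered Ham's F12, pH 7.4 · Doses – single concentration · Times – compound with DiI-HDL co-incubation, 3 h at 37 °C · Measured by – bottom-read fluorescence, 550/595 nm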
# SR-BI HDL uptake = inhibitors of SR-BI mediated HDL lipid uptake, primary screen, ldlA[mSR-BI] cells, fluorescence, single point. Scavenger receptor class B member 1 (Mus musculus), Q61009. ldlA[mSR-BI] CHO cells, DiI-HDL uptake fluorescence, 3 h. inhibition, % at 12.5 µM. 320,000 tested, 0.96% active;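 active = mean replicate inhibition of at least 70% and a set share of replicates each scoring 70 or more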;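 note: 0% = median of neutral control wells and 100% = median of positive control wells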
# sPLA2-III inh = human group III sPLA2 inhibitors, primary screen, biochemical, QFRET, BODIPY PC-A2 liposome substrate | Group 3 secretory phospholipase A2 (Homo sapiens), Q9NZ20 | inhibition, % at 12.2 µM | QFRET BODIPY PC-A2 liposome hydrolysis, fluorescence | 370,000 tested, 0.56% active;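 active = inhibition above mean plus 3 SD of compounds lying within the high and low control bounds, cut at about 19% in these data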;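 note: 0% = median of test compound wells and 100% = no enzyme DMSO wells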
# Target sequence (Q9NZ20 whole entry, looked up): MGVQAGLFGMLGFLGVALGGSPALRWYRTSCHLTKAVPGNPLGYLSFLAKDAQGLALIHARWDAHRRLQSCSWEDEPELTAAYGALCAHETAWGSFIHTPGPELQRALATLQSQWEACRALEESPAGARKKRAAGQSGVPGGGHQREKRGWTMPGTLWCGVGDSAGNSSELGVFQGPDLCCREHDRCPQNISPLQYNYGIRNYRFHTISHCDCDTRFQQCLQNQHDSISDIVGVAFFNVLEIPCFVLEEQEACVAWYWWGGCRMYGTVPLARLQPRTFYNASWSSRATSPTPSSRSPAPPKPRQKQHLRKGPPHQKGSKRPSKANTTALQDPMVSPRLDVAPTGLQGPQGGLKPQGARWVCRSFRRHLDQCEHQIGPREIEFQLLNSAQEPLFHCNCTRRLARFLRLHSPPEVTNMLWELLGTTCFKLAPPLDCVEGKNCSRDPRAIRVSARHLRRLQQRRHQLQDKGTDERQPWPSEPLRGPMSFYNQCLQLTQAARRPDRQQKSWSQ
# NSD2 HMT inh = NSD2 histone methyltransferase inhibitors, primary screen, biochemical, AlphaScreen, single concentration, set 2; inhibition, % at 12.5 µM; NSD2 peptide methylation, 120 min; Histone-lysine N-methyltransferase NSD2 (Homo sapiens), O96028; 310,000 tested, 0.54% active; AID 743445, 2014; in the data active = inhibition above about 50%
# ARNT TACC3 PPI = disruptors of ARNT/TACC3 protein interaction, primary screen, biochemical, AlphaScreen, single concentration; AlphaScreen His-ARNT PAS-B/GST-TACC3 binding, luminescence; TACC3 fragment carries E629A point mutation; inhibition, % at 9.99 µM; 390,000 tested, 0.66% active; AID 623870, 2012;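 active = mean inhibition of replicates at least 50% and at least half of replicates each reaching 50%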;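 note: 0% = complete ARNT plus TACC3 wells and 100% = ARNT alone without TACC3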
# Xi reactivation = activators of inactive X chromosome reactivation, primary screen, imaging, XiGFP fibroblasts, GFP high-content imaging, set 2; XiGFP mouse fibroblasts, % GFP-positive cells imaging, 3 d; cells co-treated with 5-aza-dC sensitizer; scaled so ellipticine positive control = 100%; activation, % at 7.58 µM; 360,000 tested, 0.055% active; AID 743238, 2013;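 active = mean normalized replicate activation at least 10% and every replicate at or above 10%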;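 note: 0% = median of on-plate neutral control wells and 100% = ellipticine 6 µM median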
#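 System: SV40-immortalized XiGFP fibroblast cells, line 68-5-11 / Incubation: 3-day compound exposure, then 15 min fixation at room temperature / Compound: single concentration per compound, delivered by pin transfer / Buffer or medium: DMEM plus 5-aza-dC sensitizer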
# Starred values were filed as active, the others as inactive; . = not tested or not shown; + = active, no number.
SMILES,SR-BI uptake up,SR-BI HDL uptake,sPLA2-III inh,NSD2 HMT inh,ARNT TACC3 PPI,Xi reactivation
C[C@H]1CN([C@@H](C)CO)C(=O)c2cc(C#CCN(C)C)cnc2O[C@H]1CN(C)Cc1ccccn1,.,.,.,.,23,1
O=C(CSc1ccc(-c2cccnc2)nn1)N1CCCc2ccccc21,.,.,-7,0,.,0
O=C(Nc1cccc(-c2csc(Nc3ccc(Cl)cc3)n2)c1)c1cc([N+](=O)[O-])cc(C(F)(F)F)c1,-127,127*,4,.,-11,0
CC(=O)c1ccc(N2C(=NC(=O)COc3ccccc3)SC3CS(=O)(=O)CC32)cc1 (centres undefined),15,-15,-1,-1,.,0
CCCC(=O)NC(c1ccc(OC)c(OC)c1)c1cc(Cl)c2cccnc2c1O (centres undefined),-19,19,5,0,.,1
CCCCOCCCNC(=O)N[C@H](C(=O)O)C(C)CC (some centres undefined),13,-13,4,7,1,0
Cc1ccsc1/C=N/Nc1nc(=O)[nH]nc1C,-5,5,3,3,64*,0
C/C(=C\C(=O)c1ccc(Br)cc1)NNC(=O)c1ccccc1,-86,86*,-15,1,-4,0
N=C(N)SCc1ncccc1O,.,.,.,12,50*,0
C[C@@H]1CN([C@H](C)CO)C(=O)c2cccc(NS(=O)(=O)c3ccc(F)cc3)c2O[C@@H]1CN(C)Cc1ccc(C(=O)Nc2ccccc2N)cc1,.,.,.,.,.,0
O=C(Nc1ccccc1)N(Cc1cccs1)C1CCCC1,-15,15,4,21,-17,.
CC(C)OC(=O)C(C)(C)Oc1ccc(C(=O)c2ccc(Cl)cc2)cc1,-93,93*,-3,.,-19,0
CCc1ccc(S(=O)(=O)/N=C2/C=C(Sc3ncn[nH]3)C(=O)c3ccccc32)cc1,3,-3,.,.,36*,.
O=[N+]([O-])c1cccc(-c2ccc(/C=N/Nc3nc(N4CCCCC4)nc(N4CCCCC4)n3)o2)c1,-84,84*,4,-2,4,0
COc1cc(C(=O)Nc2cc(OC)c(OC)c(OC)c2)ccc1OCc1c(C)noc1C,-87,87*,1,0,10,0
O=C(COC(=O)C1CC1)NCCc1ccccc1,0,0,2,-1,-2,0
CCCC(=O)NC1=C(Cl)C(=O)c2ccccc2C1=O,22,-22,3,-1,25*,4
Cc1onc(-c2ccccc2)c1C(=O)N1CCN(c2ccccc2)CC1,5,-5,7,-2,0,0
CCn1c(SCC(=O)Nc2ccc3c(c2)OCCO3)nnc1-c1cccs1,12,-12,0,-1,0,.
Cc1cc(NC(=O)c2sc(Nc3ccc(F)c(Cl)c3)nc2N)no1,-87,87*,0,0,1,0
CCCCN1C(=O)C(CC(=O)NCc2cccc3ccccc23)CC(C(=O)N(C(C)C)C(C)C)=C1C (centres undefined),.,.,-8,6,.,0
N#C/C(=C(/O)c1ccco1)c1nc2ccccc2s1,2,-2,-5,13,40,0
COc1cc([N+](=O)[O-])cc(/C=N/NC(=O)c2cncc(Br)c2)c1O,.,.,6,.,69*,.
COc1cc(C(=O)Nc2ccc(NC(=O)c3ccco3)nc2)cc(OC)c1OC,-72,72*,1,-1,7,.
COCCCNC(=S)N/N=C/c1ccc(O)cc1O,-8,8,-7,-1,84*,0
SMILES,SR-BI uptake up,SR-BI HDL uptake,sPLA2-III inh,NSD2 HMT inh,ARNT TACC3 PPI,Xi reactivation
N#Cc1cccc(-c2ccc3c(c2)[C@H]2[C@H](CCN2Cc2cncnc2)[C@@H](CO)N3)c1,.,.,.,.,0,0
C[C@@H]1CN([C@H](C)CO)C(=O)c2cc(-c3cncnc3)cnc2O[C@@H]1CN(C)Cc1ccccc1,.,.,.,.,-12,0
Cc1cc(C(=O)COC(=O)c2ccc3c(c2)OCO3)c(C)n1CC1CCCO1 (centres undefined),20,-20,1,-6,-3,0
CCc1ccc(CC2(O)CC(C)N(C)CC2C)cc1 (centres undefined),2,-2,2,0,0,0
CCOC(=O)c1cn(-c2ccc([N+](=O)[O-])cc2)c2cc(Cl)c([N+](=O)[O-])cc2c1=O,-12,12,3,-4,-2,0
O=[N+]([O-])c1cc(/C=N/N/C(=N/c2ccccn2)c2ccccn2)ccc1O,7,-7,4,5,66*,0
Cc1ccc(NC(=O)/C=C/c2ccc([N+](=O)[O-])s2)cc1,-7,7,3,-1,5,97*
Cc1ccccc1N1CC(=O)N(c2ccccc2C)CC1=O,.,.,-2,-3,-11,.
Cc1cc(/C=N/NC(=O)c2ccncc2)c(C)n1-c1cccc(C(F)(F)F)c1,-74,74*,5,6,41,0
COc1ccc(N2CCN(C(=O)c3cn(Cc4ccccc4)nc3-c3cccnc3)CC2)cc1,14,-14,-3,0,11,0
Cc1cccc(OCC(=O)N2CCN(c3nnc(-c4ccccc4)c4ccccc34)CC2)c1,-80,80*,-13,4,8,0
COc1ccccc1NC(=O)NNC(=O)c1ccc2ccccc2c1,7,-7,-3,-3,-3,0
O=C(Nc1ccc(F)c(Cl)c1)Nc1csc2ccccc12,-87,87*,5,-3,20,0
COc1ccccc1/C=N/NC(=O)c1cccc(NC(=O)c2ccccc2Cl)c1,-77,77*,-2,-2,30,0
COc1ccc(-c2[nH]n(-c3ccc([N+](=O)[O-])cc3)c(=O)c2C=NCC2CCCO2)cc1 (centres undefined),-82,82*,4,3,-1,0
CC(=NNC(=O)c1ccncc1)c1ccc2ccccc2c1O,-127,127*,20*,0,2,0
NC(=S)NN=C1C2CC3CC(C2)CC1C3,-79,79*,10,-1,-2,0
COc1ccc(OC)c(NC(=O)c2cccc(C)c2[N+](=O)[O-])c1,-73,73*,-1,-1,-2,0
CCn1c(C)c(C)c2cc(C(=O)Nc3cccc(Cl)c3)ccc21,-101,101*,-28,1,-1,.
COC(=O)[C@]12C[C@H](CC(=O)NCc3ccc(C)o3)C(=O)N(Cc3ccc(Cl)cc3Cl)C1=C[C@H](C1CCCC1)O[C@@H]2C,.,.,-16,.,.,.
COc1ccc(NC(=O)c2cc([N+](=O)[O-])ccc2NC(=O)CNCc2ccccn2)c(OC)c1,.,.,7,-4,46*,0
Cc1ccccc1NC(=O)OCc1cn(-c2ccc(Cl)cc2)nn1,9,-9,0,-3,-4,.
C/C(CCc1ccc2c(c1)OCO2)=N\N=C1\NC(=O)CC(C(=O)Nc2ccccc2F)S1 (centres undefined),-73,73*,-2,2,1,0
CCC(=O)Nc1ccc(NC(=S)NC(=O)/C=C/c2ccco2)cc1,-89,89*,-1,2,-7,0
